Assay results reported in publication PMC6853148 (Clinical and Translational Science, 2019).
Read-outs that look alike come from different tables or passages of the source.

How the values were obtained:
[1] = cited from earlier work
CYP3A = conditions: cited from earlier work
[2] = Population PK model of venetoclax in healthy subjects; format: in vivo, healthy female subjects
Summary of the method: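 Pooled data from 203 healthy women (21–65 y, BMI 18.6–30.1 kg/m2) given oral doses of 10–400 mg, 1–4 times with ≥7-day washout, after a 10-h fast or within 30 min of a low/moderate/high-fat breakfast. Serial plasma sampling up to 96 h; assayed by liquid–liquid extraction LC-MS/MS. Two-compartment nonlinear mixed-effects model with lagged first-order absorption, exponential IIV on CL/F, Vc/F and F, and combined residual error. Covariates kept by backward elimination (P < 0.01); low-fat meal as reference.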

[3] = system: breast cancer resistance protein; conditions: cited from earlier work
[4] = 4‐week dog studies, male; no reference given; cited from earlier work
B‐lymphocytes = format: in vivo, healthy female subjects; conditions: for time for B‐lymphocytes to recover to 90% of baseline levels: average
Summary of the method: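 B-lymphocytes counted at baseline and after dosing. Individual post hoc PK estimates were fixed, then a Friberg-type semimechanistic model was fitted with a linear drug effect. It has a proliferation compartment, sequential transit compartments, a circulating pool, and feedback (baseline/current count, exponent γ). Baseline was the median predose count, with IIV. Log-transformed counts were fitted with additive residual error and checked by goodness-of-fit plots. Simulations covered single doses.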

P‐glycoprotein = conditions: cited from earlier work
B cells = conditions: patients with rheumatoid arthritis; cited from earlier work
[5] = covariate effect on bio-availability relative to low-fat meal
[6] = model simulation, 200 mg single dose

CC1(C)CCC(CN2CCN(c3ccc(C(=O)NS(=O)(=O)c4ccc(NCC5CCOCC5)c([N+](=O)[O-])c4)c(Oc4cnc5[nH]ccc5c4)c3)CC2)=C(c2ccc(Cl)cc2)C1 [venetoclax, Venetoclax]
increase of venetoclax exposures by food ([1]; compared with fasting conditions): threefold to fivefold
mean terminal elimination half‐life ([1]; healthy subjects): 17 h
mean terminal elimination half‐life ([1]; subjects with severe hepatic impairment): 35 h
metabolizing enzyme (CYP3A): mainly metabolized by CYP3A
Fasting on F1 [2, 5]: 0.29
Moderate/high‐fat on F1 [2, 5]: 1.47
Chinese on F1 ([2]; covariate effect on bio-availability, Chinese ethnicity): 1.53
Azithromycin on F1 ([2]; covariate effect on bio-availability, coadministration of azithromycin): 0.65
Rifampin on F1 ([2]; covariate effect on bio-availability, coadministration of rifampin): 4.91
Low fat on F1 ([2]; covariate effect on bio-availability, low-fat meal is the reference category): 1
Vd ([2]; female, human, plasma, oral): 99 L
higher bioavailability with coadministration of rifampin ([2]; in vivo): 391%
higher clearance with coadministration of rifampin ([2]; in vivo): 167%
lower bio‐availability with coadministration of azithromycin ([2]; in vivo): 35%
Dose nonlinearity on F1 ([2]; parameter Fixed, not estimated): −0.178
ALAG, absorption lag time ([2]; population PK estimate): 0.04 days
KA, absorption rate ([2]; population PK estimate): 3.83 day⁻¹
CL/F, apparent clearance ([2]; population PK estimate, oral, healthy subjects): 449 L/day
higher bio‐availability with a moderate/high‐fat meal ([2]; relative to a low‐fat meal): 47%
lower bio‐availability under fasting conditions ([2]; relative to a low‐fat meal): 71%
breast cancer resistance protein transporter substrate [3]: substrate
toxicology finding [4]: testicular toxicity (germ cell loss)
B‐cell count recovered to 90% of baseline (B‐lymphocytes; even at the 400 mg dose): ≤ 2 months
Slope of drug effect (B‐lymphocytes; linear drug effect on B-lymphocytes, PD model parameter estimate): 20.9
decrease in B‐lymphocytes (B‐lymphocytes; [6]): 24% (15–35%)
time for B‐lymphocytes to recover to 90% of baseline levels (B‐lymphocytes; [6]): 48 (21–64) days
time for B‐lymphocytes to recover to 90% of baseline levels (B‐lymphocytes; model simulation, 400 mg single dose): 59 (30–66) days
recovery of B‐lymphocytes to 90% of baseline levels (B‐lymphocytes; model simulation, three 200 mg doses every week or every other week): ≤ 2 months
time for B‐cell count to rise back to baseline (B‐lymphocytes; simulations/observed data): 2–3 months
P‐glycoprotein transporter substrate (P‐glycoprotein): substrate

rituximab
time of reduction in B cells from circulation postinfusion (B cells): 1–28 weeks
